Measured values published in ChEMBL document CHEMBL1128750 (J Med Chem, 1995).

What was measured:
MCF7 = assay: In vitro cytotoxicity against hormone-responsive MCF-7 cell line.; assay type: functional, cell-based; conditions: Homo sapiens
Method in brief: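 MCF-7 cells kept in DMEM with L-glutamine, gentamycin, fungisone, insulin and 5% FBS. For the assay, 5 × 10³ cells/well were plated in DMEM with 2% carbon-stripped FBS and held 24 h at 37 °C. Compounds were then added in fresh medium for 24 h. Viable cells were read by MTT, triplicate wells per concentration, and IC50 was taken from four concentrations.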

[1] = (§1) Inhibition of calmodulin-dependent Phosphodiesterase
Method in brief: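 Calmodulin-dependent cAMP phosphodiesterase assayed with cyclic [8-3H]AMP as substrate. Tritiated AMP was converted to adenosine by snake venom 5'-nucleotidase, and nucleosides were separated from substrate on Dowex anion exchange resin with 3 mM acetic acid. Basal, calmodulin-independent activity was taken with 1 mM EGTA. Compounds were added in DMSO at several concentrations. IC50 is the mean of triplicates ± standard error.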

[2] = as §1; remark: listed apart in the source

| SMILES | IC50 (MCF7) | IC50 [1] | IC50 [2] |
| --- | --- | --- | --- |
| CC/C(=C(\c1ccc(O)cc1)c1ccc(OCCN(C)C)cc1)c1ccccc1 | 15.5 µM | 19 µM |  |
| CC/C(=C(\c1ccc(I)cc1)c1ccc(OCCCN(C)C)cc1)c1ccccc1 |  | 1.4 µM |  |
| CC/C(=C(\c1ccc(I)cc1)c1ccc(OCCCCN2CCCC2)cc1)c1ccccc1 | 4 µM | 1 µM |  |
| CC/C(=C(\c1ccc(I)cc1)c1ccc(OCCCCN(C)C)cc1)c1ccccc1 |  | 1.3 µM |  |
| CC/C(=C(\c1ccc(I)cc1)c1ccc(OCCCN2CCCC2)cc1)c1ccccc1 | 4.5 µM | 1.1 µM |  |
| CCCCc1ccc(/C(=C(\CC)c2ccccc2)c2ccc(OCCN(C)C)cc2)cc1 |  | 3.7 µM |  |
| C#Cc1ccc(/C(=C(\CC)c2ccccc2)c2ccc(OCCN(C)C)cc2)cc1 |  | 4.6 µM |  |
| C#Cc1ccc(/C(=C(\CC)c2ccccc2)c2ccc(OCCN3CCCC3)cc2)cc1 | 14.7 µM | 3.3 µM |  |
| CC/C(=C(\c1ccc(I)cc1)c1ccc(OCCN(C)C)cc1)c1ccccc1 |  | 2.3 µM |  |
| CCCCc1ccc(/C(=C(\CC)c2ccccc2)c2ccc(OCCN3CCCC3)cc2)cc1 |  | 1.8 µM |  |
| CC/C(=C(\c1ccc(I)cc1)c1ccc(OCCN2CCCC2)cc1)c1ccccc1 [IDOXIFENE] | 7.3 µM | 1.5 µM |  |
| CC/C(=C(\c1ccccc1)c1ccc(OCCN(C)C)cc1)c1ccccc1 [TAMOXIFEN] | 14 µM |  | 6.8 µM |
